Source: ChEMBL document CHEMBL3098020, “Synthesis and biological evaluation of novel 2-amino-3-aroyl-4-neopentyl-5-substituted thiophene derivatives as allosteric enhancers of the A₁ adenosine receptor” (Bioorg Med Chem, 2014)

Columns and labels:
[1] = target: T1, Adenosine receptor A1 (Homo sapiens) (UniProt P30542); assay: Allosteric enhancement of human adenosine A1 receptor expressed in CHO cells assessed as inhibition of forskolin-stimulated cAMP production at 100 nM preincubated for 10 mins followed by forskolin challenge measured after 5 mins by scintillation counting analysis in presence of CCPA relative to control; assay type: functional, cell-based
T1 sequence (whole entry): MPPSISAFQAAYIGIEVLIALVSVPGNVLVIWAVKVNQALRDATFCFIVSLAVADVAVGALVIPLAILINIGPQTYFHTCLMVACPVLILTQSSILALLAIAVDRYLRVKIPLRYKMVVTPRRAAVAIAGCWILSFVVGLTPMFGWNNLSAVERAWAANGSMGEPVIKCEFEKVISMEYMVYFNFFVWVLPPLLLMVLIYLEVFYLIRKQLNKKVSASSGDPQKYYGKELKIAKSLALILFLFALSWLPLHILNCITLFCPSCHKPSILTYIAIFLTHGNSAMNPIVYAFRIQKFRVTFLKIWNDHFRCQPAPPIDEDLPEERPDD
How it was run: (§1)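 hA1-CHO cells (10⁶ cells/mL) in phosphate buffer with adenosine deaminase 1.0 IU/mL and Ro 20-1724 0.5 mM, preincubated 10 min at 37 °C. Compound added for 10 min, alone or at 100 nM with CCPA 1 pM. Forskolin 1 µM added for 5 min, stopped with cold 6% TCA. cAMP measured by [³H]-cAMP competition protein-binding assay; percent inhibition versus control; three experiments.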

[2] = target: T1, Adenosine receptor A1 (Homo sapiens); assay: Potentiation of [3H]CCPA binding to human adenosine A1 receptor expressed in CHO cell membranes at 10 uM after 90 mins relative to [3H]CCPA-treated control
[3] = target: T1, Adenosine receptor A1 (Homo sapiens); assay: Displacement of [3H]-DPCPX from human adenosine A1 receptor expressed in CHO cell membranes at 10 uM by scintillation counting analysis relative to control
How it was run: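 hA1-CHO membranes, pretreated with adenosine deaminase, in 50 mM Tris-HCl pH 7.4 with 1 nM [³H]DPCPX. Incubated 120 min at 25 °C. Compound 10 µM added from 100-fold DMSO stock, 1% DMSO final. Bound ligand collected on glass-fibre filters and counted by scintillation; percent inhibition of specific binding.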

[4] = target: T1, Adenosine receptor A1 (Homo sapiens); assay: Allosteric enhancement of human adenosine A1 receptor expressed in CHO cells assessed as inhibition of forskolin-stimulated cAMP production at 10 uM preincubated for 10 mins followed by forskolin challenge measured after 5 mins by scintillation counting analysis relative to control; assay type: functional, cell-based; how it was run: as §1
[5] = target: Adenosine receptor A2a (Homo sapiens) (UniProt P29274); assay: Displacement of [3H]-ZM241385 from human adenosine A2A receptor expressed in CHO cell membranes at 10 uM by scintillation counting analysis relative to control
Chain of Adenosine receptor A2a (Homo sapiens) (P29274 whole entry): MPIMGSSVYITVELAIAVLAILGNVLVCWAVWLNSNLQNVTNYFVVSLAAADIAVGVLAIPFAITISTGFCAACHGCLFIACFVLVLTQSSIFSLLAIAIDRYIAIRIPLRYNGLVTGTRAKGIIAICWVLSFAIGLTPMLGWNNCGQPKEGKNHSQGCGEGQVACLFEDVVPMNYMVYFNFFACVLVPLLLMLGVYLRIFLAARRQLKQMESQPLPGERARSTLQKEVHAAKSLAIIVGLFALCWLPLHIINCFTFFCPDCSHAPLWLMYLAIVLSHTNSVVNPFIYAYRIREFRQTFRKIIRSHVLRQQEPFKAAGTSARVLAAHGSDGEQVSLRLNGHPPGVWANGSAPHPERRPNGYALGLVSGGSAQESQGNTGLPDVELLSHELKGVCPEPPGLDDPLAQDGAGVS
How it was run: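 A2A-expressing CHO membranes, pretreated with adenosine deaminase, in 50 mM Tris-HCl, 10 mM MgCl₂ pH 7.4 with 1 nM [³H]ZM 241385. Incubated 60 min at 4 °C. Compound 10 µM in 1% DMSO final. Filtration and scintillation counting; percent inhibition of specific binding.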

[6] = target: T1, Adenosine receptor A1 (Homo sapiens); assay: Potentiation of CCPA-induced displacement of [3H]-DPCPX from human adenosine A1 receptor expressed in CHO cell membranes at 10 uM after 90 mins relative to CCPA-treated control
How it was run: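 CCPA (0.01 nM–1 µM) competition against [³H]DPCPX in hA1-CHO membranes, with or without compound at 10 µM. Nonspecific binding defined with 1 µM DPCPX. Ki calculated from IC50 by the Cheng-Prusoff equation; CCPA Ki shift given as fold change; three experiments.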

[7] = target: T2, Adenosine receptor A3 (Homo sapiens) (UniProt P0DMS8); assay: Displacement of [3H]-MRE-3008-F20 from human adenosine A3 receptor expressed in CHO cell membranes at 10 uM by scintillation counting analysis relative to control
T2 sequence (whole entry): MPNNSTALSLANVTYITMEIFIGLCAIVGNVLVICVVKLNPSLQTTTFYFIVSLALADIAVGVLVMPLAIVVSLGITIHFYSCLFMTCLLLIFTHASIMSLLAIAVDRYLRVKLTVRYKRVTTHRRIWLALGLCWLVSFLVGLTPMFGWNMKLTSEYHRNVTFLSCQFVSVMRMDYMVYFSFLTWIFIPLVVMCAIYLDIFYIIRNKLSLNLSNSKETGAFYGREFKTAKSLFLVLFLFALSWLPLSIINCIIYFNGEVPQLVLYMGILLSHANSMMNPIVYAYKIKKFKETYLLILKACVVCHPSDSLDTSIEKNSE
How it was run: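 A3-expressing CHO membranes in 50 mM Tris-HCl, 10 mM MgCl₂, 1 mM EDTA pH 7.4 with 2 nM [³H]MRE-3008-F20. Incubated 120 min at 4 °C. Compound 10 µM in 1% DMSO final. Filtration and scintillation counting; percent inhibition of specific binding.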

Row | SMILES | inhibition [1] | fold change (FC) [2] | inhibition [3] | inhibition [4] | inhibition [5] | fold change (FC) [6] | inhibition [7]
1 | CC(C)(C)Cc1c(/C=C/c2ccc(Cl)cc2)sc(N)c1C(=O)c1ccc(Cl)cc1 | 53% | 4.8 | 1% | 51% | 1% | 2.8 | 11%
2 | CC(C)(C)Cc1c(-c2cc(F)ccc2F)sc(N)c1C(=O)c1ccc(Cl)cc1 | 45% | 5.3 | 3% | 46% | 1% | 3.4 | 1%
3 | CC(C)(C)Cc1c(-c2ccccc2)sc(N)c1C(=O)c1ccc(Cl)cc1Cl | 55% | 6.8 | 1% | 52% | 1% | 4.4 | 1%
4 | COc1ccc(-c2sc(N)c(C(=O)c3cccc(C(F)(F)F)c3)c2CC(C)(C)C)cc1 | 46% | 4 | 2% | 44% | 1% | 1.8 | 1%
5 | CC(C)(C)Cc1c(-c2c(F)cccc2F)sc(N)c1C(=O)c1ccc(Cl)cc1 | 46% | 4.2 | 1% | 45% | 2% | 2.4 | 1%
6 | CC(C)(C)Cc1c(-c2ccc(F)cc2F)sc(N)c1C(=O)c1ccc(Cl)cc1 | 49% | 5.3 | 1% | 48% | 1% | 3.6 | 1%
7 | CC(C)(C)Cc1c(-c2ccc(OC(F)(F)F)cc2)sc(N)c1C(=O)c1ccc(Cl)cc1 | 55% | 6.4 | 1% | 56% | 1% | 4.6 | 1%
8 | CC(C)(C)Cc1c(-c2ccc3c(c2)OCO3)sc(N)c1C(=O)c1ccc(Cl)cc1 | 59% | 6.6 | 1% | 61% | 1% | 5.2 | 1%
9 | Cc1ccc(C(=O)c2c(N)sc(-c3ccccc3)c2CC(C)(C)C)cc1 | 61% | 6.7 | 1% | 62% | 6% | 5 | 1%
10 | CC(C)(C)Cc1c(-c2ccsc2)sc(N)c1C(=O)c1ccc(Cl)cc1 | 67% | 6.4 | 2% | 62% | 1% | 4.7 | 4%
11 | COc1ccccc1-c1sc(N)c(C(=O)c2ccc(Cl)cc2)c1CC(C)(C)C | 29% | 2.5 | 1% | 27% | 1% | 1.9 | 1%
12 | CC(C)(C)Cc1c(-c2ccco2)sc(N)c1C(=O)c1ccc(Cl)cc1 | 47% | 5.1 | 1% | 49% | 1% | 3.5 | 1%
13 | COc1ccc(-c2sc(N)c(C(=O)c3ccc(Cl)cc3)c2CC(C)(C)C)cc1 | 43% | 6.1 | 1% | 44% | 1% | 4.3 | 2%
14 | Cc1c(Br)sc(N)c1C(=O)c1ccc(Cl)cc1 | 25% | 1.8 | 1% | 21% | 1% | 1.9 | 1%
15 | CC(C)(C)Cc1c(-c2ccccc2)sc(N)c1C(=O)c1cccc(C(F)(F)F)c1 | 39% | 4 | 1% | 38% | 1% | 3.6 | 1%
16 | COc1ccc(-c2sc(N)c(C(=O)c3ccc(Cl)cc3)c2C)cc1 | 22% | 2.1 | 1% | 24% | 1% | 1.8 | 1%
17 | CC(C)(C)Cc1c(-c2ccc(F)cc2)sc(N)c1C(=O)c1ccc(Cl)cc1 | 52% | 5.5 | 1% | 50% | 1% | 3.7 | 9%
18 | Cc1c(-c2ccccc2)sc(N)c1C(=O)c1ccc(Cl)cc1 | 20% | 1.5 | 1% | 18% | 8% | 1.5 | 1%

Further lines, results first:

Row | inhibition [1] | fold change (FC) [2] | inhibition [3] | inhibition [4] | inhibition [5] | fold change (FC) [6] | inhibition [7] | SMILES
19 | 52% | 6 | 1% | 54% | 1% | 4.3 | 1% | COc1ccc(-c2sc(N)c(C(=O)c3ccc(Cl)c(Cl)c3)c2CC(C)(C)C)cc1
20 | 61% | 6 | 1% | 59% | 1% | 4.3 | 1% | CC(C)(C)Cc1c(-c2ccc(Cl)c(Cl)c2)sc(N)c1C(=O)c1ccc(Cl)cc1
21 | 40% | 4.5 | 1% | 42% | 1% | 4 | 1% | CC(C)(C)Cc1c(Br)sc(N)c1C(=O)c1ccc(Cl)c(Cl)c1
22 | 19% | 1.6 | 1% | 17% | 1% | 3.4 | 1% | CC(C)Cc1csc(N)c1C(=O)c1ccc(Cl)cc1
23 | 18% | 1.3 | 1% | 11% | 1% | 1.6 | 1% | CC(C)(C)c1csc(N)c1C(=O)c1ccc(Cl)cc1
24 | 41% | 4.1 | 1% | 43% | 1% | 2 | 10% | CC(C)(C)Cc1csc(N)c1C(=O)c1ccc(Cl)c(Cl)c1
25 | 57% | 5.9 | 1% | 56% | 1% | 4.8 | 6% | CC(C)(C)Cc1c(-c2ccccc2)sc(N)c1C(=O)c1ccc(Cl)c(Cl)c1
26 | 50% | 6.8 | 1% | 48% | 2% | 4.5 | 1% | CC(C)(C)Cc1c(Br)sc(N)c1C(=O)c1ccc(Cl)cc1
27 | 30% | 2.6 | 1% | 28% | 1% | 1.7 | 1% | CC(C)(C)Cc1csc(N)c1C(=O)c1cccc(C(F)(F)F)c1
